Among the data in the array DNA melting data of Ke et al. (doi:10.1101/2024.01.08.574731) are folding enthalpy and Tm values, retold here.

The nature of data set [1]: folding enthalpy; higher = less favourable; fluorescence melt of hairpins on a sequencing array, two-state fit. The note with it: sodium 0.088 M. An outline of the steps:
(§1)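 Library hairpins on a sequenced MiSeq flow cell carried annealed Cy3 and quencher oligos, and their Cy3 fluorescence was imaged in 50 mM Na-HEPES pH 8.0 with 25 mM NaCl, in 2.5 °C steps up to 60 °C. Signals were normalised to Cy3 before quenching and to control constructs. Melting temperature and folding enthalpy were obtained from bootstrapped two-state fits, combined by inverse-variance weighting across four replicates, and the fitted temperatures were then raised by 9.35 °C to match UV melts.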

A short description of data set [2]: melting temperature; fluorescence melt of hairpins on a sequencing array, two-state fit, raised by 9.35 °C to match UV melts. The settings on record: sodium 0.088 M. An outline of the steps:
as §1

Regarding GTACGAGGAAACCCGTAC (((((.(....).))))), the folding enthalpy in data set [1] is -30.8 kcal/mol. In addition, the Tm in data set [2] was 46.5 °C.
In the same order, the values of GCGGATGCGAAAGCACGC (((..(((....)))))) are -15.8 kcal/mol and 56.6 °C.
The corresponding values for GTCTAGGGAAACCTGGAC (((.(((....))).))) are -30.2 kcal/mol and 47.4 °C.
In the same order, the values of GATCTCTAGGGAGATC ((((((....)))))) are -39.7 kcal/mol and 53.1 °C.
Turning to GGTGTTCGAAAGAATACC (((.(((....))).))), the folding enthalpy in data set [1] was -45.6 kcal/mol. Also, the Tm in data set [2] came to 53.6 °C.
The corresponding values for GGACGGCGAAAGCCCTCC (((.(((....))).))) are -20.5 kcal/mol and 41.4 °C.
Take GTGGGGGGAAACCCTCGC (.(.(((....))).).): in data set [1], the folding enthalpy is -17.2 kcal/mol. Besides, the Tm in data set [2] was found to be 40.8 °C.
As to GACTACCCGAAAGGGGTC (((..(((....)))))), in data set [1], the folding enthalpy was -11.3 kcal/mol. Besides, the Tm in data set [2] amounted to 38.3 °C.
The corresponding values for GGTTGTCCGAAAGGAACC (((..(((....)))))) are -14.5 kcal/mol and 31.2 °C.
As to GCAAAGGGAAACCCTTGC ((((.((....)).)))), in data set [1], the folding enthalpy was -29.5 kcal/mol. Further, in data set [2], the Tm came to 46 °C.
The corresponding values for GCAACGGGAAACCATTGC ((((.((....)).)))) are -26.8 kcal/mol and 41.5 °C.
On to GCTCTGCGAAAGCTGAGC ((((.((....)).)))), for which, in data set [1], the folding enthalpy is -41.2 kcal/mol. For the same sequence, in data set [2], the Tm came out at 68.3 °C.
Take GCTTCCGGAAACAGAAGC (((((.(....).))))): in data set [1], the folding enthalpy is -30.6 kcal/mol. Besides, the Tm in data set [2] was 41.9 °C.
Turning to GTTGCGCCGAAAGGCAAC (((..(((....)))))), the folding enthalpy in data set [1] is -13.2 kcal/mol. For the same sequence, the Tm in data set [2] turned out to be 42.4 °C.
In the same order, the values of GCTTTTGAAAAAAAGC ((((((....)))))) are -30.5 kcal/mol and 50.4 °C.
Take GGTACGGGAAACCGTGCC ((.((((....)))).)): the folding enthalpy in data set [1] was -40.9 kcal/mol. Further, in data set [2], the Tm amounted to 59.7 °C.
The corresponding values for GATCTGGTGCAGATC ((((((...)))))) are -31.1 kcal/mol and 49.5 °C.
Consider GAATTGGGAAACCAATTC (((((((....))))))), for which, in data set [1], the folding enthalpy is -45 kcal/mol. Also, the Tm in data set [2] is 54 °C.
Consider GCCCGGCGAAAGCCACGC ((..(((....)))..)), for which the folding enthalpy in data set [1] is -8.86 kcal/mol. In addition, the Tm in data set [2] stood at 35.9 °C.
The corresponding values for GAGTCAGAAATGACTC ((((((....)))))) are -25 kcal/mol and 54.6 °C.
In the same order, the values of GATCACGCTGTGATC ((((((...)))))) are -39.5 kcal/mol and 59.2 °C.
Turning to GGTCTCCGAAAGGAAACC (((.(((....))).))), in data set [1], the folding enthalpy was -29.2 kcal/mol. The Tm in data set [2] is 45.5 °C.
For the sequence GTTAGAGGAAACTCTAAC (((((((....))))))), the folding enthalpy in data set [1] is -39.7 kcal/mol. Also, the Tm in data set [2] was 51.6 °C.
Consider GTTACCGAAAGGTTAAC ((((((....))).))), for which the folding enthalpy in data set [1] is -15.4 kcal/mol. Further, in data set [2], the Tm came out at 41.9 °C.
Turning to GATCATTATCATGATC ((((((....)))))), the folding enthalpy in data set [1] is -38.9 kcal/mol. The Tm in data set [2] was 45.8 °C.
The corresponding values for GCGAGGAATCGC ((((....)))) are -20.5 kcal/mol and 54.6 °C.
The corresponding values for GATGGCGAAAGCCAATC ((((((....))).))) are -14.1 kcal/mol and 50.7 °C.
In the same order, the values of GCCACGCGAAAGCTGGGC (((..((....))..))) are -27 kcal/mol and 60 °C.
Turning to GGTACATCGAAAGATACC (((..(((....)))))), the folding enthalpy in data set [1] was -11.5 kcal/mol. The Tm in data set [2] was determined as 29.7 °C.
In the same order, the values of GAACCCGGAAACGGGTCC (.(((((....))))).) are -11.2 kcal/mol and 45.4 °C.
In the same order, the values of GATCTAGAATAGATC ((((((...)))))) are -37.4 kcal/mol and 49.9 °C.
Take GCGCTGCGAAAGCACGC (((.(((....)))))): the folding enthalpy in data set [1] was -17.6 kcal/mol. For the same sequence, the Tm in data set [2] worked out at 69.2 °C.
As for GATCGGAAGTCCGATC ((((((....)))))), the folding enthalpy in data set [1] was -38.9 kcal/mol. For the same sequence, the Tm in data set [2] turned out to be 55.2 °C.
GTGACCCCGAAAGGGCAC (((..(((....)))))): the folding enthalpy in data set [1] was -24.9 kcal/mol. Moreover, the Tm in data set [2] was 50.8 °C.
For GGGGGTCGAAAGACACCC (((.(((....))).))), in data set [1], the folding enthalpy was -35.5 kcal/mol. Moreover, in data set [2], the Tm stood at 67.4 °C.
In the same order, the values of GTCGTTGGAAACAACGAC (((((((....))))))) are -41.6 kcal/mol and 67.6 °C.
In the same order, the values of GGACGGGCGAAAGCCTCC (((..(((....)))))) are -10.5 kcal/mol and 33.7 °C.
The corresponding values for GGGTAAGAAATTACCC ((((((....)))))) are -27.4 kcal/mol and 50.9 °C.
For the sequence GTTCACGAAAGTGTCAAC ((((((....)))..))), the folding enthalpy in data set [1] was -10.7 kcal/mol. Further, in data set [2], the Tm turned out to be 28.6 °C.
In the same order, the values of GATCCACATTTGGATC ((((((....)))))) are -36.8 kcal/mol and 50.7 °C.
The corresponding values for GATCGGTGACCGATC ((((((...)))))) are -38.7 kcal/mol and 55.5 °C.
In the case of GTGGGATCGAAAGATCAC (((..(((....)))))), in data set [1], the folding enthalpy was -44.4 kcal/mol. For the same sequence, the Tm in data set [2] came out at 54.4 °C.
The corresponding values for AGCGTGAAAACGCT (((((....))))) are -18.5 kcal/mol and 65.6 °C.
For the sequence GATCGTGGAAACATGATC ((((.((....)).)))), in data set [1], the folding enthalpy was -43.8 kcal/mol. The Tm in data set [2] was 47.5 °C.
Turning to GGATACGAAAGTAGTCC ((((((....))).))), the folding enthalpy in data set [1] is -20.6 kcal/mol. Besides, the Tm in data set [2] amounted to 40.4 °C.
As to GCAGTGCGAAAGCAGCGC ((..(((....)))..)), the folding enthalpy in data set [1] is -17 kcal/mol. Also, the Tm in data set [2] amounted to 59.7 °C.
For the sequence GATCCGGCATCGGATC ((((((....)))))), the folding enthalpy in data set [1] is -45.5 kcal/mol. For the same sequence, in data set [2], the Tm stood at 64.8 °C.
In the same order, the values of GCGCCGCGAAAGCCGAGC ((.(.((....)).).)) are -18.9 kcal/mol and 50.5 °C.
Consider GTCGTTGGAAACAGTGAC (((..((....))..))), for which, in data set [1], the folding enthalpy is -13.5 kcal/mol. The Tm in data set [2] was determined as 32.4 °C.
In the case of GTCCAAGGAAACTTGGGC (.(((((....))))).), in data set [1], the folding enthalpy is -46.6 kcal/mol. Besides, the Tm in data set [2] turned out to be 51.1 °C.
In the same order, the values of GATCCAACTATGGATC ((((((....)))))) are -39.6 kcal/mol and 49.6 °C.
The corresponding values for GATCGGGAAGCCGATC ((((((....)))))) are -37.9 kcal/mol and 59.6 °C.
In the same order, the values of GAAACGCGAAAGCGCTTC (((.(((....))).))) are -18.7 kcal/mol and 51.5 °C.
Turning to GCTAACTCGAAAGAGAGC (((..(((....)))))), the folding enthalpy in data set [1] was -16.5 kcal/mol. Also, the Tm in data set [2] came to 32 °C.
Turning to GACTACGGAAACGTAGTC (((((((....))))))), the folding enthalpy in data set [1] was -37.8 kcal/mol. The Tm in data set [2] was 61.4 °C.
In the same order, the values of GGAAGCGAAAGCTGCTCC ((((((....)))..))) are -11.8 kcal/mol and 37.9 °C.
With GTTTATGGAAACATAGAC ((.((((....)))).)), the folding enthalpy in data set [1] was -23.7 kcal/mol. In data set [2], the Tm stood at 32.2 °C.
Regarding GATCCGCCACGGATC ((((((...)))))), the folding enthalpy in data set [1] was -37 kcal/mol. Further, the Tm in data set [2] is 57.2 °C.
As for GCATGGGCGAAAGCCTGC (((..(((....)))))), the folding enthalpy in data set [1] was -16.3 kcal/mol. Moreover, in data set [2], the Tm worked out at 48.7 °C.
For GCGTAGCGAAAGCCATGC ((.(.((....)).).)), the folding enthalpy in data set [1] was -7.22 kcal/mol. Further, the Tm in data set [2] was determined as 35.6 °C.
The corresponding values for GTCATGGGAAACCATGAC (((((((....))))))) are -44.5 kcal/mol and 60.7 °C.
In the same order, the values of GCTTCTGCGAAAGCAAGC (((..(((....)))))) are -9.99 kcal/mol and 38.3 °C.
In the same order, the values of GGCCAGAAATGGCC (((((....))))) are -29 kcal/mol and 67.5 °C.
Consider GGAGTTCGAAAGAAGTCC (((.(((....))).))), for which the folding enthalpy in data set [1] was -41.3 kcal/mol. Further, the Tm in data set [2] was determined as 54.1 °C.
GATCTGTCTCCAGATC ((((((....)))))): the folding enthalpy in data set [1] is -45.9 kcal/mol. The Tm in data set [2] came to 48.4 °C.
In the same order, the values of GCACCGCGAAAGCTGTGC ((((.((....)).)))) are -32.1 kcal/mol and 66.2 °C.
In the same order, the values of GCGGCGCGAAAGCTTCGC (((..((....))..))) are -16.8 kcal/mol and 54.1 °C.
In the same order, the values of CAGTGGAAACACTG (((((....))))) are -23 kcal/mol and 51.7 °C.
On to GATCATAAGATGATC ((((((...)))))), for which, in data set [1], the folding enthalpy is -31.1 kcal/mol. The Tm in data set [2] worked out at 46.6 °C.
In the same order, the values of GCCCCGCGAAAGCTTGGC (((..((....))..))) are -19.9 kcal/mol and 43.1 °C.
In the same order, the values of GAGTGGGGAAACCCACCC (.(((((....))))).) are -12.2 kcal/mol and 42.7 °C.
The corresponding values for GTCCTGGAAACAGGAC ((((((....)))))) are -38.6 kcal/mol and 63 °C.
Turning to GGAACAACGAAAGTTTCC (((..(((....)))))), the folding enthalpy in data set [1] was -15.5 kcal/mol. Moreover, the Tm in data set [2] was found to be 29.9 °C.
With GTGGCCGCGAAAGCGCAC (((..(((....)))))), the folding enthalpy in data set [1] was -9.11 kcal/mol. The Tm in data set [2] stood at 48.4 °C.
